Structures are written as SMILES.

This data set is described as follows: Toxicity liver stage against HepG2, at 10uM. The format is cell-based. The note with it: human, HepG2-A16-CD81EGFP cells; read-out: INHIBITION
Also noted: test concentration 10 uM, cell line HepG2-A16-CD81EGFP. The procedure, abridged: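 Uninfected HepG2-A16-CD81EGFP cells, 3 × 10^3 per well, 1536-well, plated on prespotted compound at 10 μM final, parasite-free screening media added to match infected plates; puromycin 10 μM positive, DMSO 0.5% negative; run in parallel with 48 h PbLuc assay at 37 °C, 5% CO2; viability by CellTiter-Glo luminescence, normalized to controls.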
Regarding `Cc1nc(C(=O)N2CCC(Nc3cccnn3)CC2)cs1`, the cytotoxicity at 10 µM came to 6.74%.
For `CCCOC1CCCN(C(=O)c2ccnc(N3CCN(C)CC3)c2)C1` (stereo unspecified) the value was -5.7%; for `O=C(c1ccco1)N1CC[C@@H]2O[C@H](COCCN3CCCC3)CC[C@@H]21`, -100%.
For `O=C1Nc2ccccc2CC12CCCN2Cc1ccc(F)cc1` (stereo unspecified) the value was 10.5%; for `COc1cccc2c1N(Cc1nc(C3CC3)no1)CCC2`, 11.2%.
On to `COCC(=O)N1CCC2(CCC2NS(=O)(=O)c2ccccc2)CC1` (stereo unspecified), for which the cytotoxicity at 10 µM was determined as 0.073%.
In the case of `CN1CCC(Oc2ccc(-n3ccnc3-c3ccncc3)cc2)CC1`, the cytotoxicity at 10 µM is -3.05%.
Take `O=C(c1ccncc1)N1CC2(CCNCC2)c2cc(Cl)ccc21`: the cytotoxicity at 10 µM was -3.22%.
For `CCN1CCN(S(=O)(=O)c2cn(C(C)C)cn2)c2ccccc21` the value was -4.3%.
For the molecule `Cc1nc2c(c(=O)n1C)CN(C(=O)C1CCCN(C3CCCC3)C1)C2` (stereo unspecified), the cytotoxicity at 10 µM was -8.67%.
For `Cc1nnc(CN(CCc2ccccc2)C2CCN(C)CC2)s1` the value was 0.219%; for `Cc1n[nH]c(-c2ccc(NC(=O)C(C)(C)N3CCN(C)CC3)cc2)n1`, -0.876%.
In the case of `N#Cc1ccnc(N2CCN(C(=O)Cc3ccc4c(c3)CCO4)CC2)c1`, the cytotoxicity at 10 µM is -4.1%.
With `CN(C)c1cccc(C(=O)Nc2cnn(Cc3ccccn3)c2)c1`, the cytotoxicity at 10 µM came out at 4.81%.
For the molecule `CNC(=O)c1ccc(C2CN(C(=O)COC)CCO2)nc1` (stereo unspecified), the cytotoxicity at 10 µM was 3.25%.
The figure for `CC(C)=CCC1(C(=O)O)CCCN(c2cc(N)ncn2)C1` (stereo unspecified) is 10.1%; for `CC(C)NC(=O)[C@H]1C[C@@H]2[C@@H](C1)OCCN2Cc1ccncc1` it is 6.62%.
As for `O=C(CCn1cc(Cl)cn1)N1CCN(CCOc2ccccc2)CC1`, the cytotoxicity at 10 µM was 4.92%.
Take `NC(=O)COc1cccc(Cn2cc(Br)cn2)c1`: the cytotoxicity at 10 µM is 1.98%.
`Cc1nc(NC(=O)NC2CC(=O)N(C)C2)nn1C(C)C` (stereo unspecified): the cytotoxicity at 10 µM is -8.15%.
For `c1cc(CN2CCCC(c3ccnc4nccn34)C2)ccn1` (stereo unspecified) the value was -3.29%; for `COc1nn(C)c2c1CCCN(C(=O)c1ccccc1F)C2`, 11.5%; for `CCCN1CCC(NC(=O)c2csc(C)c2-c2ccccc2)CC1`, -133%.
Consider `COc1ccccc1C(C)CNC(=O)c1c(C)nn(C)c1OC` (stereo unspecified), for which the cytotoxicity at 10 µM was -11.4%.
On to `CCn1cc(CN2CCCC(COc3ccccc3F)C2)cn1` (stereo unspecified), for which the cytotoxicity at 10 µM is -47.7%.
For `COc1ccccc1C(O)CNCc1c(C(C)C)nn(C)c1N(C)C` (stereo unspecified), the cytotoxicity at 10 µM was -7.31%.
Take `O=c1ccc(-n2ccnc2)nn1CCNS(=O)(=O)c1ccc(Br)cc1`: the cytotoxicity at 10 µM was -7.21%.
For the molecule `CN(C)C[C@]12COC[C@H]1CN(C(=O)CCc1ccccc1)C2`, the cytotoxicity at 10 µM was -1.89%.
As for `CSCC(C)(O)CNS(=O)(=O)c1cccc(Cl)c1` (stereo unspecified), the cytotoxicity at 10 µM is -0.396%.
Turning to `N#CC1COCCN1C(=O)c1ccc2[nH]ccc2c1` (stereo unspecified), the cytotoxicity at 10 µM worked out at 14.4%.
For `CN(CCOc1ccc(Cl)cc1)Cc1ccc(S(=O)(=O)N(C)C)o1` the value was 33.6%.
For the molecule `COc1ccc(C)cc1CN1CCN(Cc2nccn2C)C(C)C1` (stereo unspecified), the cytotoxicity at 10 µM is 1.43%.
In the case of `O=C(CCc1ccc(Cl)cc1)N[C@@H]1CC[C@@H](O)[C@@H]1O`, the cytotoxicity at 10 µM came out at 3.85%.
On to `Cc1cc(F)c(S(=O)(=O)N(C)CCn2cccn2)cc1F`, for which the cytotoxicity at 10 µM worked out at 0.532%.
`COc1cc(Cl)c(C)cc1NC(=O)CNc1ccn(CC(N)=O)n1`: the cytotoxicity at 10 µM was determined as 9.8%.
With `Cc1cc(C)n(CC2(CNC(=O)C(c3ccc(F)cc3)N(C)C)CC2)n1` (stereo unspecified), the cytotoxicity at 10 µM is 0.438%.
Take `CCC1CCCCN1C(=O)Cn1cnc(C#N)n1` (stereo unspecified): the cytotoxicity at 10 µM was -22.1%.
Consider `CNC(=O)NC(=O)C(NCc1cccs1)c1ccccc1` (stereo unspecified), for which the cytotoxicity at 10 µM was found to be 6.75%.
For the molecule `CN1CCN(C(=O)[C@H]2CC[C@@H]3[C@@H](CCN3Cc3nccs3)O2)CC1`, the cytotoxicity at 10 µM was determined as 5.41%.
In the case of `CC(C)[C@@H]1CN(Cc2cnc(C3CCCCC3)nc2)C[C@H]1C(=O)O`, the cytotoxicity at 10 µM was -6.46%.
With `CCOCC1CN(C(=O)Cc2ccccn2)Cc2cnn(C)c21` (stereo unspecified), the cytotoxicity at 10 µM was found to be 6.9%.
For `COCCN1C(=O)CC(N2CCN(c3ccc(OC)cc3)CC2)C1=O` (stereo unspecified), the cytotoxicity at 10 µM is -12.6%.
For `CCn1nc(C)c(-c2cncn2CCN(C)C2CCCC2)c1C` the value was 4.83%; for `CSCC(C)CNC(=O)N1CCSC(C)(C)C1` (stereo unspecified), 0.873%; for `CCS(=O)(=O)N1CCC(c2cc3n(n2)[C@@H](C(F)(F)F)C[C@@H](C)N3)CC1`, 0.436%.
The figure for `O=C(CCc1nccs1)N1CCN(c2ncccn2)CC1` is -0.313%; for `CC(=O)N1CCC2(CC1)CN(CC1CC1)c1ccc(F)cc12` it is -113%; for `CCc1noc(CN2CCCC2c2noc(C3CC3)n2)n1` (stereo unspecified) it is -3.76%.
Take `CN(C)CCn1c2c(ccc1=O)CC(NC(=O)NC1CCCC1)CC2` (stereo unspecified): the cytotoxicity at 10 µM is -0.913%.
For `Cn1cc(CNC2CCS(=O)(=O)C2)c(-c2cc3ccccc3o2)n1` (stereo unspecified), the cytotoxicity at 10 µM was -39.1%.
As to `Cn1c(CN2CCCCC2)cc(=O)c(O)c1CN1CCCCC1`, the cytotoxicity at 10 µM is -2.34%.
Turning to `Cc1nc2cc(=O)[nH]n2c(C)c1CC(=O)Nc1cnn(C(C)(C)C)c1`, the cytotoxicity at 10 µM amounted to 15%.
Turning to `COc1ccc(CNc2nnc(CC(C)(C)C)o2)cc1C#N`, the cytotoxicity at 10 µM is -10.1%.
`Cc1cccc(NC(=O)N(CCC(F)(F)F)C[C@H](O)CO)c1`: the cytotoxicity at 10 µM was determined as 4.3%.
`COc1ccccc1N1CCC(N2CCOCC(CO)C2)CC1` (stereo unspecified): the cytotoxicity at 10 µM was -6.85%.
For the molecule `Cn1cc(C(=O)NCc2cn3c(n2)CN(CC2CCCC2)CC3)cn1`, the cytotoxicity at 10 µM worked out at 7.17%.
Turning to `CC(=O)N1Cc2ccccc2CC1C(=O)Nc1ccc(N(C)C)cn1` (stereo unspecified), the cytotoxicity at 10 µM was -1.92%.
In the case of `Cc1c(C)n(-c2ccccn2)c2nc3c(c(N)c12)CCCC3`, the cytotoxicity at 10 µM came to 7.18%.
The figure for `CN(C)C(Cn1ccnc1-c1ccccc1C(=O)O)c1ccccc1Cl` (stereo unspecified) is -0.966%; for `Cn1cc(CN2CCCN(C(=O)c3sccc3C#N)CC2)cn1` it is -1.37%; for `CNC(=O)COC1COC2(CCN(Cc3ccncc3F)CC2)C1` (stereo unspecified) it is 7.37%.
For `COc1cccc(CN2CCc3nc(C(N)=O)sc3CC2)c1`, the cytotoxicity at 10 µM was -3.79%.
As to `CC(C)NC(=O)c1cc(-c2ccc(S(C)(=O)=O)cc2)c2cnn(C)c2n1`, the cytotoxicity at 10 µM was 8.3%.
In the case of `Cn1cccc1C(=O)N[C@@H]1CN(CC2CC2)[C@@H]2COC[C@@H]21`, the cytotoxicity at 10 µM came out at 1.66%.
For the molecule `CC(C)(C)c1ncc(C(=O)NCCNc2ncccn2)s1`, the cytotoxicity at 10 µM was -1.62%.
For the molecule `CCN(CC)CC1CN(Cc2nccs2)Cc2nccn2C1` (stereo unspecified), the cytotoxicity at 10 µM is 1.13%.
As for `Cc1ncc(-c2ccnc(NCCc3ccc(F)cc3)n2)c(=O)[nH]1`, the cytotoxicity at 10 µM was -7.3%.
As for `OCCCN(CCn1cncn1)c1ccccc1`, the cytotoxicity at 10 µM is -4.04%.
Take `O=C(NCC1CCOC1)N1CCN(c2ncccn2)CC1` (stereo unspecified): the cytotoxicity at 10 µM was -39.8%.
Regarding `CCCN1CC2(CCN(c3ccc(C(C)=O)cn3)CC2)CC1C(=O)O` (stereo unspecified), the cytotoxicity at 10 µM is -0.909%.
Consider `Cc1nc(CN(C)Cc2nc(-c3sccc3C)oc2C)no1`, for which the cytotoxicity at 10 µM is -0.205%.

The values above are taken from ChEMBL document CHEMBL4513216, “Probing the Open Global Health Chemical Diversity Library for Multistage-Active Starting Points for Next-Generation Antimalarials” (ACS Infect Dis, 2020).
